Experimental data: ChEMBL document CHEMBL5096201, “Rufomycins or Ilamycins: Naming Clarifications and Definitive Structural Assignments” (J Nat Prod, 2021)
pKd: −log10 of the molar value. Values after ≈ are worked out from the molar mass of the structure shown.

Columns and labels:
[1] = Binding affinity to N-terminal domain of Mycobacterium tuberculosis ClpC1 expressed in Escherichia coli BL21 (DE3) assessed as dissociation constant by surface plasma resonance assay
Summary of the method: (§1)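 SPR with ClpC1 N-terminal domain or full-length protein. Association and dissociation rate constants (ka, kd) come from global fitting of double-referenced sensorgrams to a 1:1 Langmuir model. KD is calculated as kd/ka.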

[2] = system: Mycobacterium tuberculosis; assay: Antimycobacterial activity against Mycobacterium tuberculosis incubated for 7 days by microplate alamar blue assay; format: functional; details: 168 h, time 7 day
Summary of the method: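 Microplate Alamar Blue readout by fluorescence. MIC is the lowest concentration giving a 90% fluorescence reduction relative to untreated bacterial controls.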

[3] = Binding affinity to in full length Mycobacterium tuberculosis ClpC1 expressed in Escherichia coli BL21 (DE3) assessed as dissociation constant by surface plasma resonance assay; summary of the method: as §1

Row | Compound | pKd [1] | MIC90 [2] | pKd [3]
1 | C/C=C/C[C@@H]1NC(=O)[C@H](CC(C)C)N2C(=O)[C@H](C[C@H](C)[C@H]2O)N(C)C(=O)[C@H](C)NC(=O)[C@H](Cc2ccc(O)c([N+](=O)[O-])c2)NC(=O)[C@H](CC(C)C)N(C)C(=O)[C@H](Cc2cn(C(C)(C)[C@H]3CO3)c3ccccc23)NC1=O | 7.49 | 0.021 µM (≈ 0.0219 µg/mL) | 7.51
2 | C/C=C/C[C@@H]1NC(=O)[C@H](CC(C)C)N2C(=O)[C@H](C[C@H](C)[C@@H]2O)N(C)C(=O)[C@H](C)NC(=O)[C@H](Cc2ccc(O)c([N+](=O)[O-])c2)NC(=O)[C@H](CC(C)C)N(C)C(=O)[C@H](Cc2cn(C(C)(C)[C@H]3CO3)c3ccccc23)NC1=O | 7.54 | 0.012 µM (≈ 0.0125 µg/mL) | 7.57
3 | C/C=C/C[C@@H]1NC(=O)[C@H](CC(C)C)N2C(=O)[C@H](C[C@@H](C)[C@@H]2O)N(C)C(=O)[C@H](C)NC(=O)[C@H](Cc2ccc(O)c([N+](=O)[O-])c2)NC(=O)[C@H](CC(C)C)N(C)C(=O)[C@H](Cc2cn(C(C)(C)[C@H]3CO3)c3ccccc23)NC1=O | 6.73 | 0.047 µM (≈ 0.049 µg/mL) | 6.68
4 | C/C=C/C[C@@H]1NC(=O)[C@H](CC(C)C)N2C(=O)[C@H](C[C@@H](C)[C@H]2O)N(C)C(=O)[C@H](C)NC(=O)[C@H](Cc2ccc(O)c([N+](=O)[O-])c2)NC(=O)[C@H](CC(C)C)N(C)C(=O)[C@H](Cc2cn(C(C)(C)[C@H]3CO3)c3ccccc23)NC1=O | 6.74 | 0.046 µM (≈ 0.0479 µg/mL) | 6.75
5 | NNC(=O)c1ccncc1 [ISONIAZID] | – | 0.463 µM (≈ 0.0635 µg/mL) | –
6 | CO[C@H]1/C=C/O[C@@]2(C)Oc3c(C)c(O)c4c(O)c(c(/C=N/N5CCN(C)CC5)c(O)c4c3C2=O)NC(=O)/C(C)=C\C=C\[C@H](C)[C@H](O)[C@@H](C)[C@@H](O)[C@@H](C)[C@H](OC(C)=O)[C@@H]1C [RIFAMPIN] | – | 0.028 µM (≈ 0.023 µg/mL) | –
